Reference: ChEMBL document CHEMBL1126044, “Affinity of human growth hormone-releasing factor (1-29)NH2 analogues for GRF binding sites in rat adenopituitary” (J Med Chem, 1992)

Columns and labels:
[1] = target: T1, Growth hormone-releasing hormone receptor (Rattus norvegicus) (UniProt Q02644); assay: Relative affinity compared to hGRF(1-29)NH2; type: functional
T1 sequence (whole entry): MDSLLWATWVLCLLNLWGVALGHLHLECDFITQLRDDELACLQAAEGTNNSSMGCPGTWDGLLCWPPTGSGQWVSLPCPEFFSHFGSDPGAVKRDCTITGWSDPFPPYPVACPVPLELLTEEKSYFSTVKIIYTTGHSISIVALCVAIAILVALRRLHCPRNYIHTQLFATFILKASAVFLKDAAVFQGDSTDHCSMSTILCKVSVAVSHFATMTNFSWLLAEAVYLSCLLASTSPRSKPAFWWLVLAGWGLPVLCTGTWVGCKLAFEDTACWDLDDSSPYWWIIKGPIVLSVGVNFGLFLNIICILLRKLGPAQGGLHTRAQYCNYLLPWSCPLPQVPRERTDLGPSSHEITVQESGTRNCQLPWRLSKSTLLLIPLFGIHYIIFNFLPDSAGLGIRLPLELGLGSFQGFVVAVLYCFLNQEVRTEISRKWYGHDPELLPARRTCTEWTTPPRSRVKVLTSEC
Outline: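 Radioligand competition in rat anterior pituitary homogenate using [125I-Tyr10]hGRF(1-44)NH2 at 35–50 pM and peptides at 0–1000 nM, 60 min at 23 °C. Relative affinity is the binding IC50 expressed as a percentage relative to hGRF(1-29)NH2.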

Rattus norvegicus = species on record: Rattus norvegicus; assay: Residual concentration after 60 min incubation with pituitary homogenates, in the binding assay conditions, by quantitative HPLC method; type: functional
Outline: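 Peptide at 10 µM incubated with rat pituitary homogenate (150 µg protein/100 µL) in binding-assay conditions at 23 °C for 0 and 60 min. Reaction stopped with cold 50 mM phosphate pH 0.8 and centrifugation. Controls without homogenate accounted for adsorption. Remaining peptide measured by C18 HPLC (0.01% TFA/acetonitrile gradient, UV 214 nm) and peak-area integration.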

[2] = target: T2, Growth hormone-releasing hormone receptor (Rattus norvegicus, UniProt Q02644); assay: Compound was tested to Inhibit [125I]GRF in rat adenopituitary homogenates
T2 sequence (Q02644 whole entry): T1 sequence (whole entry)
Outline: (§1)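 Anterior pituitaries from 2-month-old male Sprague-Dawley rats homogenized in ice-cold 50 mM Tris-HCl pH 7.4 with 5 mM MgCl2, 5 mM EDTA. Homogenate (70–75 µg protein) incubated with 35–50 pM [125I-Tyr10]hGRF(1-44)NH2 and peptide at 0–1000 nM in Tris-HCl buffer pH 7.4 with 5 mM EDTA, 5 mM MgCl2, 0.42% BSA, 60 min at 23 °C. Nonspecific binding defined with 2.4 µM rGRF(1-29)NH2. Bound fraction separated by centrifugation and gamma-counted. IC50 fitted with LIGAND. Mean ± SEM of three experiments, each in duplicate or triplicate.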

[3] = target: T2, Growth hormone-releasing hormone receptor; assay: Compound was tested to Inhibit [125I]-Growth hormone-releasing factor in rat adenopituitary homogenates; outline: as §1

Row | Molecule | Activity [1] [%] | Residual peptide remaining after 60 min (Rattus norvegicus) [%] | IC50 [2] [nM] | IC50 [3] [nM]
1 | H-YADAIFTNSYRKVLGQLSLLQDIMSR-NH2 | 0.6 |  | 1000 | 
2 | H-YADAIFTNSYRKVLGQLSARKLLQDIR-NH2 | 4.6 | 94 |  | 
3 | H-YADAIFTNSYRKVLGQLSARKLLDIMSR-NH2 | 12 | 85 |  | 
4 | H-YADAIFTSYRKVLGQLSARKLLQDIMSR-NH2 | 5.9 | 100 |  | 
5 | H-YADAIFTNSYRKVLGLSARKLLQDIMSR-NH2 |  |  | > 1000 | 
6 | H-YADAIFTNSYRKVLGQLSARKLLQDIMS-NH2 | 28 |  |  | 20.2
7 | H-YADAIFTNSYRKQLSARKLLQDIMSR-NH2 |  |  | > 1000 | 
8 | CC[C@H](C)[C@H](NC(=O)[C@H](C)NC(=O)[C@H](CC(=O)O)NC(=O)[C@H](C)NC(=O)[C@H](Cc1ccc(O)cc1)NC(=O)CCCCCCCN)C(=O)N[C@@H](Cc1ccccc1)C(=O)N[C@H](C(=O)N[C@@H](CC(N)=O)C(=O)N[C@@H](CO)C(=O)N[C@@H](Cc1ccc(O)cc1)C(=O)N[C@@H](CCCN=C(N)N)C(=O)N[C@@H](CCCCN)C(=O)N[C@H](C(=O)N[C@@H](CC(C)C)C(=O)NCC(=O)N[C@@H](CCC(N)=O)C(=O)N[C@@H](CC(C)C)C(=O)N[C@@H](CO)C(=O)N[C@@H](C)C(=O)N[C@@H](CCCN=C(N)N)C(=O)N[C@@H](CCCCN)C(=O)N[C@@H](CC(C)C)C(=O)N[C@@H](CC(C)C)C(=O)N[C@@H](CCC(N)=O)C(=O)N[C@@H](CC(=O)O)C(=O)N[C@H](C(=O)N[C@@H](CCSC)C(=O)N[C@@H](CO)C(=O)N[C@@H](CCCN=C(N)N)C(N)=O)[C@@H](C)CC)C(C)C)[C@@H](C)O | 26 | 100 |  | 21.6
9 | H-YADAIFTNSYRKVLGQLSARKLLQDIMR-NH2 | 78 | 100 |  | 
10 | H-YADAIFTNSYRVLGQLSARKLLQDIMSR-NH2 | 0.7 | 92 |  | 836
11 | H-ADAIFTNSYRKVLAQLSARKLLQDIMSR-NH2 | 1.5 |  |  | 
12 | H-YADAIFTNSYRKVLQLSARKLLQDIMSR-NH2 |  | 88 |  | 1000
13 | H-HADAIFTSSYRRILGQLYARKLLHEIMNR-NH2 | 57 |  |  | 9.8
14 | H-DAIFTNSYRKVLAQLSARKLLQDIMSR-NH2 | 1.8 | 93 |  | 311

Results, then the molecule that gave them:

Row | Activity [1] [%] | Residual peptide remaining after 60 min (Rattus norvegicus) [%] | IC50 [2] [nM] | IC50 [3] [nM] | Molecule
15 | 32 | 85 |  |  | CC[C@H](C)[C@H](NC(=O)[C@H](C)NC(=O)[C@H](CC(=O)O)NC(=O)[C@H](C)NC(=O)[C@H](Cc1ccc(O)cc1)NC(C)=O)C(=O)N[C@@H](Cc1ccccc1)C(=O)N[C@H](C(=O)N[C@@H](CC(N)=O)C(=O)N[C@@H](CO)C(=O)N[C@@H](Cc1ccc(O)cc1)C(=O)N[C@@H](CCCN=C(N)N)C(=O)N[C@@H](CCCCN)C(=O)N[C@H](C(=O)N[C@@H](CC(C)C)C(=O)NCC(=O)N[C@@H](CCC(N)=O)C(=O)N[C@@H](CC(C)C)C(=O)N[C@@H](CO)C(=O)N[C@@H](C)C(=O)N[C@@H](CCCN=C(N)N)C(=O)N[C@@H](CCCCN)C(=O)N[C@@H](CC(C)C)C(=O)N[C@@H](CC(C)C)C(=O)N[C@@H](CCC(N)=O)C(=O)N[C@@H](CC(=O)O)C(=O)N[C@H](C(=O)N[C@@H](CCSC)C(=O)N[C@@H](CO)C(=O)N[C@@H](CCCN=C(N)N)C(N)=O)[C@@H](C)CC)C(C)C)[C@@H](C)O
16 | 30 |  |  | 20.3 | H-YADAIFTNSYRKVLGQLSARKLLQDMSR-NH2
17 | 62 |  |  |  | H-YADAIFTNSYRKVLGQLSARKLLQDISR-NH2
18 |  | 89 |  | > 1000 | H-YADAIFTNSYRKLGQLSARKLLQDIMSR-NH2
19 | 13 | 100 |  |  | H-ADAIFTSSYRRILGQLYARKLLHEIMNR-NH2
20 | 100 | 81 |  |  | CC[C@H](C)[C@H](NC(=O)[C@H](C)NC(=O)[C@H](CC(=O)O)NC(=O)[C@H](C)NC(=O)[C@@H](N)Cc1ccc(O)cc1)C(=O)N[C@@H](Cc1ccccc1)C(=O)N[C@H](C(=O)N[C@@H](CC(N)=O)C(=O)N[C@@H](CO)C(=O)N[C@@H](Cc1ccc(O)cc1)C(=O)N[C@@H](CCCN=C(N)N)C(=O)N[C@@H](CCCCN)C(=O)N[C@H](C(=O)N[C@@H](CC(C)C)C(=O)NCC(=O)N[C@@H](CCC(N)=O)C(=O)N[C@@H](CC(C)C)C(=O)N[C@@H](CO)C(=O)N[C@@H](C)C(=O)N[C@@H](CCCN=C(N)N)C(=O)N[C@@H](CCCCN)C(=O)N[C@@H](CC(C)C)C(=O)N[C@@H](CC(C)C)C(=O)N[C@@H](CCC(N)=O)C(=O)N[C@@H](CC(=O)O)C(=O)N[C@H](C(=O)N[C@@H](CCSC)C(=O)N[C@@H](CO)C(=O)N[C@@H](CCCN=C(N)N)C(N)=O)[C@@H](C)CC)C(C)C)[C@@H](C)O
21 | 33 |  |  |  | H-YADAIFTNSYRKVLGQLSARKLLQIMSR-NH2
22 |  |  | > 1000 |  | H-YADAIFTNSYRKVLGLLQDIMSR-NH2
23 |  |  | > 1000 |  | H-YADAIFTNSYRKGQLSARKLLQDIMSR-NH2
